Source: ChEMBL document CHEMBL3232878, “QSAR on antiproliferative naphthoquinones based on a conformation-independent approach” (2014)

Columns and labels:
Assay type in all cases: functional
WiDr = assay: Growth inhibition of human WiDr cells after 48 hrs by SRB assay
Method in brief: (§1)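 Cells maintained in RPMI 1640 with 5% heat-inactivated fetal calf serum and 2 mM L-glutamine at 37 °C, 5% CO₂, humidified air. Exponentially growing cells trypsinized and resuspended in medium containing penicillin G (100 units/mL) and streptomycin (0.1 mg/mL). Single-cell suspensions with >97% viability by trypan blue exclusion counted, diluted and seeded into 96-well plates.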

[1] = Growth inhibition of human HBL100 cells after 48 hrs by SRB assay; details: HBL-100, 48 h; method in brief: as §1
HeLa = assay: Growth inhibition of human HeLa cells after 48 hrs by SRB assay; method in brief: as §1
SW1573 = assay: Growth inhibition of human SW1573 cells after 48 hrs by SRB assay; details: SW1573, 48 h; method in brief: as §1

| SMILES | GI50 (HeLa) | GI50 (SW1573) | GI50 (WiDr) | GI50 [1] |
| --- | --- | --- | --- | --- |
| CC1C2=C(OC1(C)C)c1c(O)cccc1C(=O)C2=O (configuration not stated) | 0.9 µM | 1.3 µM | 2.1 µM | 2 µM |
| C=C(C)C1CC2=C(O1)c1cccc(O)c1C(=O)C2=O (configuration not stated) [LANTALUCRATIN B] | 0.21 µM | 1 µM | 2.2 µM | 0.46 µM |
| CC1(C)C2=C(OC1CI)c1c(O)cccc1C(=O)C2=O (configuration not stated) | 1.6 µM | 1.6 µM | 1.8 µM | 1.8 µM |
| CC1OC2=C(C(=O)C(=O)c3c(O)cccc32)C1(C)C (configuration not stated) | 1.9 µM | 0.99 µM | 5.2 µM | 0.54 µM |

The remaining molecules from weak to strong by GI50 (HeLa), led by results:

| GI50 (HeLa) | GI50 (SW1573) | SMILES | GI50 (WiDr) | GI50 [1] |
| --- | --- | --- | --- | --- |
| 3 µM | 2.7 µM | C=C(C)C1CC2=C(O1)c1c(O)cccc1C(=O)C2=O (configuration not stated) | 26 µM | 3 µM |
| 1.9 µM | 2.4 µM | CC1OC2=C(C(=O)C(=O)c3cccc(O)c32)C1(C)C (configuration not stated) | 19 µM | 2.2 µM |
| 1.8 µM | 0.48 µM | CC1C2=C(OC1(C)C)c1cccc(O)c1C(=O)C2=O (configuration not stated) | 16 µM | 0.34 µM |
| 1.5 µM | 0.8 µM | CC1(C)C2=C(OC1CI)c1cccc(O)c1C(=O)C2=O (configuration not stated) | 1.9 µM | 0.46 µM |
